Screening data as filed in PubChem.
Apaf-1 inh: inhibitors of human Apaf-1 apoptosome, primary screen, biochemical, DEVD-Rh110 fluorescence, uHTS | Apoptotic protease-activating factor 1 (Homo sapiens), O14727 | actives 0.71% (n = 330,000) | inhibition, % at 20 µM | reconstituted apoptosome caspase-3 activity; active = inhibition of at least 40% at 20 µM
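Assay system – apoptosome proteins · Medium – Hepes buffer, pH 7.5 · Also added – cytochrome c with DEVD-Rh110 · Timing – 30 min compound preincubation, 50 min activation, room temperature · Detection – Rh110 fluorescence, excitation 480 nm, emission 540 nm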
PAD4 FP inh: human PAD4 inhibitors, primary screen, biochemical, fluorescence polarization, 1536-well format. Protein-arginine deiminase type-4 (Homo sapiens), Q9UM07. recombinant PAD4, RCA probe fluorescence polarization. inhibition, % at 6.36 µM. actives 0.41% (n = 330,000);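 active = percent inhibition above a cutoff equal to the mean of all tested compounds plus 3 SD, cut at about 15% in these data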
TDP2 inh: human TDP2 enzyme inhibitors, primary screen, biochemical, epi absorbance, recombinant enzyme. T5PNP hydrolysis, p-nitrophenol absorbance 415 nm. inhibition, % at 12.8 µM. actives 0.34% (n = 370,000);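 active = inhibition above the mean of all tested compounds plus 3 SD, set per campaign, cut at about 25% in these data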
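test system = human TDP2 enzyme | input = TDP2 enzyme at 120 nM final | medium = 50 mM Tris-HCl pH 7.5 with Mg2+, KCl, DTT, BSA | also added = T5PNP substrate, 5 mM | times = 2 h at 37 °C | technique = epi absorbance | benchmarks = high control without enzyme, low control DMSO plus TDP2 | replication = each compound tested once, singlicate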
PRMT1 inh: PRMT1 methyltransferase inhibitors, primary screen, biochemical, fluorescence polarization; recombinant PRMT1, activity-based probe fluorescence polarization; inhibition, % at 2.79 µM; actives 1.3% (n = 370,000); AID 652257, 2013;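 active = inhibition above about 21% made by adding two undisclosed values, limit read from the data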
Target sequence (Q99873 whole entry, looked up): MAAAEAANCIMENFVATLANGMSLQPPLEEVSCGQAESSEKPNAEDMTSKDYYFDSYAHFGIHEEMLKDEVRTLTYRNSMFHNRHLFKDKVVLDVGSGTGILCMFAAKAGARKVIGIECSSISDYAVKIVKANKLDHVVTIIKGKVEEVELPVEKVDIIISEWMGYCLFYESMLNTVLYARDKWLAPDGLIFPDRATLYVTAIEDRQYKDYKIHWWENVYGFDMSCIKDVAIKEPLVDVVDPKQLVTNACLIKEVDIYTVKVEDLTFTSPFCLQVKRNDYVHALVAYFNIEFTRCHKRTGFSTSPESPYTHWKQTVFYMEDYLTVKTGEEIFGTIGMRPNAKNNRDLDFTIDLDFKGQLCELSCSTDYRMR
GSTO1 counter: inhibitors of recombinant GSTO1, primary screen, counter-screen for RBBP9 inhibitor project, biochemical, fluorescence polarization; Glutathione S-transferase omega-1 (Homo sapiens), P78417; activity-based probe fluorescence polarization; inhibition, % at 5.96 µM; actives 1.1% (n = 300,000);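 active = inhibition above the campaign mean inhibition plus 3 SD, cut at about 35% in these data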
GSTO1 inh conf: GSTO1 inhibitor hit confirmation, counter-screen for RBBP9 inhibitor project, biochemical, fluorescence polarization, triplicate; shares compounds with GSTO1 counter; actives 54% (n = 2,400); inhibition, % at 5.96 µM; recombinant GSTO1, probe fluorescence polarization;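 active = inhibition above the primary screen's cutoff, its mean inhibition plus 3 SD, cut at about 35% in these data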;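 note: loss of polarization as inhibitors block binding of rhodamine sulfonate ester activity probe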
PAD4 FP conf: human PAD4 inhibitors, confirmation, biochemical, fluorescence polarization; shares compounds with PAD4 FP inh; recombinant PAD4, RCA probe fluorescence polarization; inhibition, % at 6.36 µM; actives 28% (n = 1,200); AID 488796, 2010;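 active = mean inhibition across replicates above the hit cutoff set by the earlier primary screen, cut at about 15% in these data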;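 note: inhibitors block active-site labeling by the probe so polarization falls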
Apaf-1 inh conf: Apaf-1 inhibitors, single-dose retest, confirmation, biochemical, fluorescence, DEVD-Rh110, 20 µM | shares compounds with Apaf-1 inh | reconstituted apoptosome, caspase-3 DEVD-Rh110 fluorescence | inhibition, % at 20 µM | actives 25% (n = 1,800) | AID 504614, 2011;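 active = mean inhibition of at least 40% at 20 µM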
Rh110 interf inh: Rh110 fluorescence interference by putative Apaf-1 inhibitors, confirmation, artefact control for Apaf-1 inhibitor project, biochemical, 20 µM; shares compounds with Apaf-1 inh; quenched caspase reaction; activation (fluorescence interference), % at 20 µM; 1,800 tested, under 10 active; AID 504615, 2011;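 active = signal rise of 40% or more at 20 µM, treated as a fluorescence artifact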
Fluor interf inh: fluorescence interference of Apaf-1 inhibitor hits, dose response, artefact control for Apaf-1 inhibitor project | fluorescence interference counterscreen, Apaf-1 assay format | AID 588538, 2011 | shares compounds with Apaf-1 inh | IC50, µM | 460 tested, under 10 active; call rule not given here
TDP2 inh conf: human TDP2 enzyme inhibitors, retest, confirmation, biochemical, epi absorbance, recombinant enzyme; shares compounds with TDP2 inh; absorbance read-out; inhibition, % at 12.8 µM; actives 22% (n = 1,100); in the data active = inhibition above about 25%
Hits are given with their value; - = inactive; . = no result given. Rows were chosen to be rich in hits. Some 2.6% of all compounds tested hit in one or more screens of this group.

SMILES	Apaf-1 inh	PAD4 FP inh	TDP2 inh	PRMT1 inh	GSTO1 counter	GSTO1 inh conf	Apaf-1 inh conf	Rh110 interf inh	TDP2 inh conf	others
N#Cc1cc2c(nc1SCc1ccccc1)CCC2	-	-	-	-	-	.	.	.	.
CC1=NN(c2ccc(C)c(C)c2)C(=O)C1C(c1cccc(O)c1)C1C(=O)N(c2ccc(C)c(C)c2)N=C1C (stereo unspecified)	87	77	80	-	51	-	.	.	-
CC(C)N1CCC(NC(=O)Nc2ccc3c(c2)OCO3)CC1	-	-	-	-	-	.	.	.	.
Cc1ccc(NC2=C(N3CCOCC3)C(=O)c3ccccc3C2=O)cc1	59	-	60	-	48	-	81	-	51	Fluor interf inh=-
CC[C@@H](C)[C@@H]1CN([C@@H](CN2CCC[C@H]2CN2C(N)=NC[C@H]2CC(C)C)C(C)C)C(=N)N1CCCC1CCCC1	-	-	-	-	.	.	.	.	.
CCOc1cc(C2Nc3cccc4cccc(c34)N2)ccc1O	-	-	.	.	-	.	.	.	.
CC1CCN(C(=O)Nc2ccc3nsnc3c2)CC1	-	-	-	-	-	.	.	.	.
CCc1nnc(N/N=C/c2cc(Br)c(O)cc2O)n1N	-	37	37	-	68	-	.	.	-
Cc1ccc(C(=O)N/N=C/c2ccc(-c3ccc(Br)cc3[N+](=O)[O-])o2)o1	42	-	27	-	66	-	-	-	-
O=C1CC(N2CCOCC2)=NN1c1ccc([N+](=O)[O-])cc1	94	-	65	-	48	-	-	-	-
CC(=O)N(C1=C(N2CCOCC2)C(=O)c2ccccc2C1=O)c1ccc(C(=O)O)cc1	59	17	40	-	61	55	55	-	-	PAD4 FP conf=-;Fluor interf inh=-
COc1ccc(CCn2c(N)c(C(=O)NCc3ccco3)c3nc4ccccc4nc32)cc1OC	63	-	25	-	52	-	-	-	26
Cc1cc(=O)n(CCCc2ccccc2)[nH]1	-	29	37	-	42	-	.	.	-	PAD4 FP conf=-
N#CCC[C@H]1CC[C@]2(CCCN(C(=O)C3CCCC3)C2)O1	.	.	-	-	.	.	.	.	.
CCc1ccc(S(=O)(=O)/N=C2\C=C(Nc3cccc(C(=O)O)c3)C(=O)c3ccccc32)cc1	91	71	69	-	98	92	90	-	74	PAD4 FP conf=66;Fluor interf inh=-
Cc1cccc(N=C2C(=O)Nc3c(Cl)cccc32)c1	-	-	-	-	-	.	.	.	.
CN(C(=S)Nc1cccnc1)c1ccc(O)cc1	.	31	30	33	83	-	.	.	-	PAD4 FP conf=-
CC(C)(C)c1cc(CN2CCC(O)CC2)cc(C(C)(C)C)c1O	-	-	-	-	-	.	.	.	.
O=C(COC(=O)c1ccc([N+](=O)[O-])s1)NCc1ccc(F)cc1	-	-	59	-	43	-	.	.	-
